# Measurements as given in PubChem BioAssay.
# Active and inactive are the calls of the source.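 The calls were made as follows, unless noted: active = GFP response above 150% of the DMSO level; inconclusive = fewer than 70 events counted for a yeast strain; inactive = the rest.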
# Key:
# [1] = hit retest on RPL19A-GFP reporter strain – cell-based, S. cerevisiae, flow cytometry, cherry picks, mother/daughter gates, confirmation (AID 2270;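 active = GFP response below 50% of the DMSO control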); settings: 3 h, at 10 µM, stronger effect = lower value, 100 = same GFP as DMSO wells
# [2] = yeast TOR pathway reporter LAP4-GFP change – cell-based, cherry picks, flow cytometry, mother/daughter gates, confirmation (AID 2271;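 active = GFP response above 150% of the DMSO control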;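 also: ratio of sample to DMSO plate mean so 100% equals DMSO level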); settings: S. cerevisiae LAP4-GFP strain, 3 h, at 10 µM, stronger effect = higher value, 100 means same as DMSO control
# In short: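 Measured by: GFP by flow cytometry. Test system: GFP-fusion yeast strain. Input: yeast cells seeded at OD600 of 0.2. Timing: 30 °C, 3 h compound incubation, rotating. Buffer or medium: synthetic complete medium for yeast. Benchmarks: DMSO-only negative wells, rapamycin 400 ng/mL positive wells. Compound: 10 µM single dose.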
# [3] = TOR pathway reporter MEP2-GFP, retest of hits – S. cerevisiae, flow cytometry GFP, cherry picks, confirmation (AID 2272;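 active = GFP response above 150% of the DMSO control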;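 also: ratio of well signal to plate DMSO mean so 100% equals DMSO level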); settings: S. cerevisiae MEP2-GFP strain, 3 h, at 10 µM, stronger effect = higher value
# [4] = yeast AGP1-GFP fluorescence change, single-dose – cell-based, flow cytometry, S. cerevisiae, cherry picks, confirmation (AID 2273);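 also: median GFP channel fluorescence over the whole cell population gate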; settings: S. cerevisiae AGP1-GFP strain, 3 h, at 10 µM
# [5] = TOR pathway CIT2 reporter hit retest – S. cerevisiae, GFP fusion, cherry picks, mother/daughter gates, confirmation (AID 2274); settings: S. cerevisiae CIT2-GFP strain, flow cytometry, 3 h, at 10 µM, stronger effect = higher value
# [6] = measured here: daughter cell gate
# [7] = measured here: mother cell gate
# [8] = measured here: daughter cell gate response
# [9] = measured here: mother cell gate response
SMILES,GFP response vs DMSO [1],"GFP response vs DMSO [1, 6]","GFP response vs DMSO [1, 7]",GFP response relative to DMSO [2],"GFP response relative to DMSO [2, 8]","GFP response relative to DMSO [2, 9]",GFP response vs DMSO [3],"GFP response, % of DMSO [4]","GFP response, % of DMSO [5]","GFP response, % of DMSO [5, 6]","GFP response, % of DMSO [5, 7]"
Cc1nnc(OCc2nc3ccccc3n2C)c2ccccc12,101% (inactive),102%,101%,98.8% (inactive),93.6%,100%,99.5% (inactive),94.3% (inactive),96.4% (inactive),96.4%,95.6%
CCN(c1ccccc1)S(=O)(=O)c1ccc(C(=O)Nc2nnc(COC)o2)cc1,101% (inactive),99.5%,102%,96.2% (inactive),97.2%,98.3%,100% (inactive),99.2% (inactive),96.5% (inactive),94.8%,98.7%
O=C(/C=C/c1ccc(F)cc1)c1ccccc1Br,98% (inactive),98.1%,98.3%,112% (inactive),112%,116%,103% (inactive),98.1% (inactive),93.4% (inactive),93.7%,89.8%
O=C(O)Cc1sc(Nc2ccccc2)nc1-c1cccs1,97.8% (inactive),98%,97.9%,149% (inactive),144%,156%,110% (inactive),99.7% (inactive),104% (inactive),104%,103%
O=C(Nc1cccc(O)c1)c1ccc(Br)cc1,96% (inactive),97%,97.2%,98.8% (inactive),96.5%,100%,102% (inactive),103% (inactive),102% (inactive),102%,100%
CC1=NNC(=O)/C1=C\c1cn(-c2ccccc2)nc1-c1ccc(Cl)cc1,97.6% (inactive),98.3%,98.5%,107% (inactive),101%,114%,101% (inactive),105% (inactive),97.2% (inactive),96.8%,95.7%
CC1CC2=C(CC1/C=N/NC(N)=S)C(C)(C)CCC2 (stereo not drawn),96.4% (inactive),92.7%,95.3%,110% (inactive),106%,113%,107% (inactive),97.5% (inactive),91.5% (inactive),88.4%,90.7%
CCN(CC)Cc1csc2ccc(Br)cc12,98.4% (inactive),97.8%,98.2%,96.2% (inactive),97.2%,99.3%,102% (inactive),100% (inactive),97.8% (inactive),96.5%,98.7%
N#C/C(=C\c1c(N2CCN(c3ccccc3)CC2)nc2ccccn2c1=O)C(N)=O,104% (inactive),99.1%,99.3%,97% (inactive),97.5%,98.4%,105% (inactive),106% (inactive),98.8% (inactive),99.2%,88.2%
Cc1cccc2nc(-c3cccnc3)c(NCCC(C)C)n12,98.8% (inactive),99.8%,99.6%,89% (inactive),89.5%,92.1%,107% (inactive),98.5% (inactive),96.5% (inactive),99.7%,94.4%
O=C(O)CCc1ccc(-c2ccc(Br)cc2)o1,99.4% (inactive),92.2%,97%,137% (inactive),119%,129%,99% (inactive),86.6% (inactive),84.3% (inactive),81.2%,82.1%
COc1ccc(-c2ccc(SCC(=O)N3c4ccccc4CC3C)nn2)cc1OC (stereo not drawn),99.1% (inactive),98%,99.3%,100% (inactive),101%,101%,102% (inactive),99.3% (inactive),96.4% (inactive),96.4%,95.6%
CCCN1CCc2c(sc(NC(=S)NC(=O)c3ccccc3)c2C#N)C1,100% (inactive),99.6%,97.8%,116% (inactive),107%,120%,187% (active),102% (inactive),106% (inactive),99.2%,108%
Cc1ccc(NS(=O)(=O)c2ccc(CCC(=O)N3CCOCC3)cc2)cc1,94.6% (inactive),94.6%,94.9%,95.4% (inactive),96%,95.1%,96.2% (inactive),102% (inactive),101% (inactive),103%,101%
O=C(OCC(=O)N1CCN(C(=O)c2ccco2)CC1)c1cc(-c2ccc(Cl)c(Cl)c2Cl)nc2ccccc12,90.1% (inactive),89.1%,89%,97.9% (inactive),99.2%,104%,117% (inactive),116% (inactive),115% (inactive),105%,107%
CCCc1[nH]nc2c1C(c1ccc(O)cc1OCC)C(C#N)=C(N)O2 (stereo not drawn),102% (inactive),104%,100%,92.9% (inactive),99%,92.3%,106% (inactive),101% (inactive),104% (inactive),105%,104%
Cc1cc(NC(c2ccc(Cl)cc2)c2ccc3cccnc3c2O)no1 (stereo not drawn),97.8% (inactive),97.4%,97.6%,108% (inactive),104%,113%,100% (inactive),94.5% (inactive),98.3% (inactive),99.1%,98.5%

SMILES,GFP response vs DMSO [1],"GFP response vs DMSO [1, 6]","GFP response vs DMSO [1, 7]",GFP response relative to DMSO [2],"GFP response relative to DMSO [2, 8]","GFP response relative to DMSO [2, 9]",GFP response vs DMSO [3],"GFP response, % of DMSO [4]","GFP response, % of DMSO [5]","GFP response, % of DMSO [5, 6]","GFP response, % of DMSO [5, 7]"
Cc1ccc(S(=O)(=O)N(Cc2ccccc2)Cc2ccco2)cc1,102% (inactive),103%,104%,87.8% (inactive),87.9%,90.1%,97.8% (inactive),97.8% (inactive),106% (inactive),105%,104%
CCCc1[nH]nc2c1C(c1ccc(Br)s1)C(C#N)=C(N)O2 (stereo not drawn),96.2% (inactive),96.7%,95.4%,137% (inactive),136%,137%,122% (inactive),105% (inactive),101% (inactive),101%,102%
O=C(OCc1cc(Cl)ccc1OC(F)F)c1ccc([N+](=O)[O-])o1,97% (inactive),99.8%,94%,114% (inactive),110%,120%,100% (inactive),95.7% (inactive),95.2% (inactive),98.1%,92.3%
O=C(NNC(=O)C1CCCCC1)C(=O)NC1CCCCC1,99.1% (inactive),99.8%,99.3%,98.8% (inactive),97.9%,97.5%,112% (inactive),104% (inactive),104% (inactive),102%,104%
O=C1Nc2ccccc2C(=O)C1(Cl)Cc1ccccc1 (stereo not drawn),89.6% (inactive),91.9%,88.3%,132% (inactive),124%,134%,101% (inactive),102% (inactive),94.4% (inactive),95.8%,90.4%
CC(C)c1nc2ccccn2c1NC1CCCCC1,101% (inactive),98.4%,98%,97.9% (inactive),99.2%,98.3%,100% (inactive),102% (inactive),101% (inactive),103%,101%
Cc1ccc(N2CCN(C(=O)c3ccccc3Br)CC2)c(C)c1,100% (inactive),97.6%,101%,95.4% (inactive),92.8%,96.1%,98.3% (inactive),92.1% (inactive),96.9% (inactive),97.2%,96.1%
CCOc1ccccc1NC(=O)c1nc(S(=O)(=O)Cc2ccccc2)ncc1Cl,97.8% (inactive),99.8%,97.1%,94.1% (inactive),96%,95.4%,103% (inactive),106% (inactive),98.6% (inactive),101%,97.1%
CCc1ccc(OCC(=O)NNC(=S)NC(=O)C2CC2)c(Br)c1,82.8% (inactive),97.6%,70.1%,204% (active),164%,203%,126% (inactive),90.5% (inactive),115% (inactive),110%,105%
COc1ccccc1-c1noc(-c2cc(OC)c(OC)c(OC)c2)n1,97.2% (inactive),96.4%,96.3%,103% (inactive),105%,105%,104% (inactive),99.2% (inactive),99.1% (inactive),96.5%,98.7%
Cc1ccc(-c2csc(NC(=O)c3ccno3)n2)cc1,99% (inactive),98.4%,96.5%,103% (inactive),99.1%,106%,99% (inactive),95.1% (inactive),100% (inactive),99.2%,99.3%
Cc1cc(C)c2c(c1)/C(=C/C(=O)c1ccc(Br)s1)C(=O)N2,104% (inactive),102%,103%,99.5% (inactive),101%,102%,105% (inactive),97.8% (inactive),94.4% (inactive),93.8%,94.4%
Cc1ccc(S(=O)(=O)CC#CCOC(=O)c2ccc([N+](=O)[O-])cc2)cc1,105% (inactive),107%,103%,140% (inactive),132%,148%,105% (inactive),111% (inactive),97.2% (inactive),100%,90.8%
Cc1ccc(/C=C2/NC(=O)N(Cc3ccccc3)C2=O)o1,98.4% (inactive),99.8%,98.8%,112% (inactive),110%,113%,101% (inactive),101% (inactive),103% (inactive),105%,101%
CCSc1nnc(NC(=O)c2nc(S(=O)(=O)Cc3ccc(F)cc3)ncc2Cl)s1,102% (inactive),99%,103%,103% (inactive),108%,103%,104% (inactive),102% (inactive),112% (inactive),110%,113%
Cc1ccc(C)c(Cn2ncc3ccccc32)c1,95.8% (inactive),98.1%,95.4%,100% (inactive),97.5%,104%,106% (inactive),90.7% (inactive),94.4% (inactive),95.8%,92.6%
